LEDGF integ inh – blocks HIV-1 LEDGF/p75-dependent DNA integration. 370,000 tested, 0.64% active. inhibition, % at 3.7 µM. AID 743269. TR-FRET IN-LEDGF/p75 DNA integration, Eu/Cy5;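 active = inhibition above the screen-wide mean plus 3 SD, cut at about 13% in these data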;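 note: signal is the Cy5 over europium emission ratio at 671 and 618 nm; 0% = plate median of compound wells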
PRMT1 FP inh – PRMT1 (human) inhibition, primary screen. Q99873. 370,000 tested, 1.3% active. recombinant PRMT1, activity-based probe fluorescence polarization. AID 652257. inhibition, % at 2.79 µM;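 active = inhibition above about 21% made by adding two undisclosed values, limit read from the data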
DAGLB inh – diacylglycerol lipase beta (human) inhibition. HEK293T DAGLB membrane lysate, EnzChek fluorogenic substrate. inhibition, % at 5.17 µM. 340,000 tested, 0.059% active. AID 504411; in the data active = inhibition above about 34%;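 note: 0% = enzyme with vehicle and 100% = wells lacking enzyme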
HTRA1 inhibitor – HTRA1 (human) protease inhibition; Q92743; recombinant HTRA1, FP-rhodamine activity-based probe, fluorescence polarization; inhibition, % at 5.96 µM; 340,000 tested, 0.5% active; in the data active = inhibition above about 36%;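 note: 0% = enzyme with DMSO and 100% = wells lacking enzyme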
ABHD4 inh – ABHD4 (mouse) inhibition, primary FP screen | 370,000 tested, 0.54% active | purified mABHD4, FP-Rh probe fluorescence polarization | Q8VD66 | inhibition, % at 8.92 µM;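 active = inhibition exceeding the mean over every tested compound plus 3 SD, cut at about 30% in these data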;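 note: 0% = plate median of compound wells and 100% = S159A mutant with DMSO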
Target sequence (Q8VD66 whole entry, looked up): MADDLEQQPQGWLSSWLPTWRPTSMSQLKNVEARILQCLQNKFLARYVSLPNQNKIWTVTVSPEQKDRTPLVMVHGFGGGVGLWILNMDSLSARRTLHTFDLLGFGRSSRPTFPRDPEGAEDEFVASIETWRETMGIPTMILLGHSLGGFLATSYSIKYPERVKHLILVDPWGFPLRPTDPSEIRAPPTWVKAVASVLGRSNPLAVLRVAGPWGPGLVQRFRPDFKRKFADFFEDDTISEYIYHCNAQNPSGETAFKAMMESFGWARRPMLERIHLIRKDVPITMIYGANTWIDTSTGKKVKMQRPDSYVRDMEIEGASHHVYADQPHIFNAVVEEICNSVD
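Test system: mABHD4 protein | Buffer or medium: HEPES pH 7.0 buffer, 150 mM NaCl, 0.01% Pluronic F-127 | Probe or stimulus: FP-Rh fluorescent activity-based probe, added after compound pre-incubation | Timing: Pre-incubation 45 min, probe exposure 60 min, at 25 °C | Technique: Fluorescence polarization, excitation 525 nm, emission 598 nm, BODIPY TMR filters | Repeats: Single well per compound (singlicate)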
rCAG binder – binds r(CAG) RNA repeats. inhibition, % at 3 µM. r(CAG) RNA repeat, TO-PRO-1 dye displacement fluorescence. 370,000 tested, 1.3% active;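 active = inhibition above the plate cutoff, the mean of all test compounds on that plate plus 3 SD, cut at about 35% in these data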;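 note: 0% = DMSO alone and 100% = 100 µM mitoxantrone as full dye displacement; higher means more dye released from RNA so lower well fluorescence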
IN multimer act – activates HIV-1 integrase multimerization in LEDGF counter-screen | shares compounds with LEDGF integ inh | TR-FRET HIV-1 integrase multimerization, biochemical | activation, % at 7.7 µM | 2,000 tested, 17% active; in the data active = activation above about 8.9%
TR-FRET interf – optically interferes with TR-FRET readout in LEDGF counter-screen. TR-FRET optical interference counterscreen, HIV-1 IN multimerization. shares compounds with LEDGF integ inh. 2,000 tested, under 10 active. inhibition, % at 7.7 µM;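 active = inhibition above the mean over all tested compounds plus 3 SD, which no compound reached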;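 note: 0% = integrase with antibodies and DMSO and 100% = antibodies without integrase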
IN-LEDGF confirm – confirmation of HIV-1 LEDGF/p75-dependent integration inhibitors; shares compounds with LEDGF integ inh; TR-FRET LEDGF/p75-dependent HIV-1 integration, biochemical; inhibition, % at 3.7 µM; 2,000 tested, 36% active; in the data active = inhibition above about 14%
Active calls of the source: *; / = no result shown. An excerpt weighted towards active compounds, which were near 3.2% of everything screened.

SMILES	LEDGF integ inh	PRMT1 FP inh	DAGLB inh	HTRA1 inhibitor	ABHD4 inh	rCAG binder	IN multimer act	TR-FRET interf	IN-LEDGF confirm
CC(NC(=O)c1ccccc1F)c1ccccc1 (configuration not stated)	3	-3	-1	7	13	-2	/	/	/
CC(C)OC(=O)CSc1nnc(-c2ccncc2)n1N	-4	2	0	-4	8	-1	/	/	/
Cc1ccc2c(C)cc[n+](CCCS(=O)(=O)[O-])c2c1	3	-2	2	3	-4	0	/	/	/
Cc1ccc(C(=O)N2CCCC(CCC(=O)N3CCN(c4ccccn4)CC3)C2)cc1C (configuration not stated)	2	-4	-1	4	4	-9	/	/	/
COc1ccc(/C=C(/NC(=O)c2ccccc2)C(=O)NC(Cc2c[nH]c3ccccc23)C(=O)O)cc1 (configuration not stated)	-7	1	3	-4	-2	24	/	/	/
CC(=O)Nc1cc2c(cc1[N+](=O)[O-])-c1ccccc1C2=NO	15*	-2	-1	-6	2	5	0	1	1
COc1cc(/C=C(\C#N)c2nc3ccc(C)cc3[nH]2)c([N+](=O)[O-])cc1OC	2	4	3	-10	22	10	/	/	/
O=C(NCC1CC1)c1cccc2c1C(=O)c1ccc(N3CCCC3)cc1S2(=O)=O	27*	12	-4	-22	-15	-22	0	-2	-8
CN(C)c1ccc(NC2=C([N+](=O)[O-])CS(=O)(=O)C2)cc1	24*	12	4	21	29	25	7	-34	1
CC(C(=O)N1CCCCC1)N(C)CC(=O)Nc1ccc(F)c(F)c1F (configuration not stated)	0	-2	-2	0	-2	2	/	/	/
CCOC(=O)C1=C(COC(=O)c2ccc([N+](=O)[O-])s2)NC(=O)NC1C (configuration not stated)	31*	-1	-2	36	-7	3	0	-2	61*
N#Cc1ccsc1NC(=O)CN1CCN(S(=O)(=O)c2ccccc2C(F)(F)F)CC1	79*	2	-5	-18	-2	7	1	-7	2
CC(C)(C)N(Cc1cc2ccccc2[nH]c1=O)C(=O)c1ccco1	5	-1	0	-4	1	1	/	/	/
CCc1nnc(N/N=C/c2ccc(O)c(OC)c2)n1N	55*	0	2	7	1	-1	-1	3	-6
O=C(O)Cn1cnc2ccccc2c1=O	-3	1	3	-4	-1	0	/	/	/
CC1(C(=O)NCc2cccc(C(F)(F)F)c2)CCN1Cc1cc2ccccc2o1 (configuration not stated)	0	-6	/	/	-3	-2	/	/	/
NCCCCCNC(=O)/C=N\O	34*	1	-3	5	6	-2	-1	4	-8
Cc1ccc(S(=O)(=O)n2ccc3c(OCCOCCNCc4ccc(F)cc4)cccc32)cc1	3	2	-1	-30	26	5	/	/	/
O=C1NNC(c2ccccc2)=N/C1=C\c1ccccc1Cl	5	-1	1	-16	3	8	/	/	/
COc1ccc(-n2c(C)cc(/C=N/Nc3nnc(C)n3N)c2C)cc1	49*	7	-2	15	10	3	3	-12	-3
O=C(c1ccc(-c2ccccc2)cc1)N1CCCC1	-1	3	-7	-3	0	-3	/	/	/
O=C(CSc1nnc(CNC(=O)c2cccc(C(F)(F)F)c2)o1)NC1CCCC1	45*	0	-2	-2	2	-3	0	1	-1
O=C1C=C(N2CCCCC2)c2ccccc2C1=O	29*	-4	/	/	17	5	6	-22	67*
COc1ccc(CNC(=O)CN(CCC(C)C)S(=O)(=O)c2ccc3c(c2)OCCO3)cc1	23*	-1	-2	-23	5	0	6	-28	0
CC[C@@H]1C=C(C(=O)O)[C@H](c2cccc(C)c2)N1S(=O)(=O)c1ccc(C)cc1	4	4	0	-4	0	7	/	/	/
SMILES	LEDGF integ inh	PRMT1 FP inh	DAGLB inh	HTRA1 inhibitor	ABHD4 inh	rCAG binder	IN multimer act	TR-FRET interf	IN-LEDGF confirm
NC(=O)c1ccccc1NC(=O)/C=C/c1ccc(Cl)cc1	0	4	-3	-19	-1	3	/	/	/
CCOc1ccc(/C=c2\sc3nc(-c4ccco4)nn3c2=O)cc1OCC	16*	20	1	0	2	27	1	-4	6
c1ccc(-c2noc(CN3CCN(C(c4ccccc4)c4ccccc4)CC3)n2)cc1	15*	0	-16	2	-5	1	0	-2	-1
CCc1ccc(OC(=O)/C=C/c2ccco2)cc1	15*	5	-12	-6	8	6	1	-7	2
COc1ccc(CS(=O)(=O)CC(C)(O)c2ccc(Cl)cc2)cc1 (configuration not stated)	14*	-4	-1	0	-2	-2	0	-2	0
CCN(C(=O)CSc1nnc(C)n1Cc1ccccc1)C1CCS(=O)(=O)C1 (configuration not stated)	-1	-2	2	3	-2	-2	/	/	/
O=C1c2ccccc2C(=O)N1S(=O)(=O)c1ccccc1	-2	-3	0	3	2	-2	/	/	/
CCOC(=O)NNC1CC(=O)N(c2ccccc2)C1=O (configuration not stated)	18*	-4	-1	22	0	2	1	-5	2
C[C@@H]1NC(=O)OC1c1ccco1 (some centres not stated)	-2	-4	0	7	-1	1	/	/	/
O=C(CCCOc1ccc(Cl)cc1Cl)NCCCn1ccnc1	27*	-1	1	5	6	-4	0	-1	2
CC1(C(=O)NS(=O)(=O)c2ccccc2Cl)CCN1C(=O)Cc1ccc(Cl)cc1Cl (configuration not stated)	-1	-3	/	/	-4	23	/	/	/
COC(=O)[C@]1(C)N[C@H](CN(C)S(=O)(=O)c2ccc(OC(F)(F)F)cc2)[C@@H]2C(=O)N(Cc3ccccc3)C(=O)[C@@H]21	15*	1	-6	5	5	-1	0	1	-4

Compound activity from PubChem.
